Results taken from ChEMBL document CHEMBL1156780, “6-(Het)aryl-7-deazapurine ribonucleosides as novel potent cytostatic agents” (J Med Chem, 2010).

Assays:
[1] = Cytotoxicity against human HeLaS3 cells after 3 days by XTT assay; type: functional, cell-based; conditions: HeLa S3, 72 h
HCT-116 = test: Cytostatic activity against human HCT116 cells after 5 days by SRB assay; type: functional; conditions: HCT-116, 120 h
Outline: (§1)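 Cells seeded in RPMI (colon, breast, lung lines), MEM (Du145) or F12K (PC3) with 10% FBS, 37 °C overnight. Day-zero plates fixed with cold 10% TCA. Compounds added as 5-fold serial dilutions for 5 days. Fixed, stained with 0.057% SRB in 1% acetic acid, dye solubilized in 10 mM Tris pH 10.5, A500 read. Growth % corrected for day-0 OD; GIC₅₀ from sigmoidal fit.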

CCRF-CEM = test: Cytotoxicity against human CCRF-CEM cells after 3 days by XTT assay; type: functional, cell-based; conditions: 72 h
Outline: (§2)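 Cell viability of CCRF-CEM, HL60 and HeLa cells measured by XTT assay after 72 h incubation with compounds. IC₅₀ taken as mean of 2–4 independent experiments.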

A549 = test: Cytostatic activity against human A549 cells after 5 days by SRB assay; type: functional; conditions: A549, 120 h; outline: as §1
DU-145 = test: Cytostatic activity against human DU145 cells after 5 days by SRB assay; type: functional; conditions: DU-145, 120 h; outline: as §1
[2] = Cytostatic activity against human Hs578 cells after 5 days by SRB assay; type: functional; conditions: Hs578, 120 h; outline: as §1
HL-60 = test: Cytotoxicity against human HL60 cells after 3 days by XTT assay; type: functional, cell-based; conditions: HL-60, 72 h; outline: as §2
NCI-H23 = test: Cytotoxicity against human NCI-H23 cells after 5 days by SRB assay; type: functional; conditions: NCI-H23, 120 h; outline: as §1
HCT-15 = test: Cytotoxicity against human HCT15 cells after 5 days by SRB assay; type: functional; conditions: HCT-15, 120 h; outline: as §1
PC-3 = test: Cytotoxicity against human PC3 cells after 5 days by SRB assay; type: functional; conditions: PC-3, 120 h; outline: as §1
BT-549 = test: Cytotoxicity against human BT549 cells after 5 days by SRB assay; type: functional; conditions: BT-549, 120 h; outline: as §1

Structure (SMILES)	IC50 [1] [nM]	GI50 (HCT-116) [nM]	IC50 (CCRF-CEM) [nM]	GI50 (A549) [nM]	GI50 (DU-145) [nM]	GI50 [2] [nM]	IC50 (HL-60) [nM]	GI50 (NCI-H23) [nM]	GI50 (HCT-15) [nM]	GI50 (PC-3) [nM]	GI50 (BT-549) [nM]
OC[C@H]1O[C@@H](n2ccc3c(-c4ccccc4)ncnc32)[C@H](O)[C@@H]1O	> 40000	> 10000	4000	> 10000	1100	> 10000	–	–	–	–	–
OC[C@H]1O[C@@H](n2ccc3c(-c4nccs4)ncnc32)[C@H](O)[C@@H]1O	130	480	390	410	19	290	1200	–	–	–	–
OC[C@H]1O[C@@H](n2ccc3c(Cc4ccccc4)ncnc32)[C@H](O)[C@@H]1O	> 7500	> 10000	3800	> 10000	> 10000	> 10000	> 10000	–	–	–	–
Nc1nc(Cl)nc2c1ncn2[C@@H]1O[C@H](CO)[C@@H](O)[C@@H]1F [CLOFARABINE]	–	–	–	–	–	–	–	40	180	63	65
OCc1ncnc2c1ccn2[C@@H]1O[C@H](CO)[C@@H](O)[C@H]1O	350	450	450	250	30	53	2200	–	–	–	–
OC[C@H]1O[C@@H](n2ccc3c(-c4cccnc4)ncnc32)[C@H](O)[C@@H]1O	> 10000	> 10000	> 10000	> 10000	> 10000	> 10000	> 10000	–	–	–	–
OC[C@H]1O[C@@H](n2cc(Cl)c3c(-c4ccoc4)ncnc32)[C@H](O)[C@@H]1O	2700	2000	1100	1100	54	1600	2500	–	–	–	–
OC[C@H]1O[C@@H](n2cc(F)c3c(-c4cc[nH]c4)ncnc32)[C@H](O)[C@@H]1O	8900	250	930	130	10	360	1900	–	–	–	–
OC[C@H]1O[C@@H](n2cc(F)c3c(-c4ccoc4)ncnc32)[C@H](O)[C@@H]1O	170	18	1000	60	5	180	2000	–	–	–	–
OC[C@H]1O[C@@H](n2ccc3c(-c4ccc(F)cc4)ncnc32)[C@H](O)[C@@H]1O	2900	> 10000	23200	> 10000	730	2500	52700	–	–	–	–
OC[C@H]1O[C@@H](n2ccc3c(-c4ccccn4)ncnc32)[C@H](O)[C@@H]1O	–	> 10000	1500	4900	390	> 10000	> 40000	–	–	–	–
OC[C@H]1O[C@@H](n2cc(Cl)c3c(-c4ccsc4)ncnc32)[C@H](O)[C@@H]1O	340	100	1000	380	18	110	1600	–	–	–	–
OC[C@H]1O[C@@H](n2cc(F)c3c(-c4nccs4)ncnc32)[C@H](O)[C@@H]1O	3100	1300	550	900	24	570	1000	–	–	–	–
OC[C@H]1O[C@@H](n2ccc3c(-c4c[nH]cn4)ncnc32)[C@H](O)[C@@H]1O	3300	3700	710	2600	94	1900	–	–	–	–	–
OC[C@H]1O[C@@H](n2cc(F)c3c(-c4ccccc4)ncnc32)[C@H](O)[C@@H]1O	2600	> 10000	3100	> 10000	580	> 10000	> 40000	–	–	–	–
OC[C@H]1O[C@@H](n2ccc3c(-c4ccc[se]4)ncnc32)[C@H](O)[C@@H]1O	7400	340	1500	230	28	290	2800	–	–	–	–
OC[C@H]1O[C@@H](n2cc(F)c3c(-c4ccc[nH]4)ncnc32)[C@H](O)[C@@H]1O	230	450	410	190	9	310	3300	–	–	–	–
OC[C@H]1O[C@@H](n2cc(Cl)c3c(-c4cccs4)ncnc32)[C@H](O)[C@@H]1O	28200	270	2700	380	13	1600	5500	–	–	–	–
OC[C@H]1O[C@@H](n2cc(F)c3c(-c4ccsc4)ncnc32)[C@H](O)[C@@H]1O	210	140	560	380	66	810	4900	–	–	–	–
CCc1ncnc2c1ccn2[C@@H]1O[C@H](CO)[C@@H](O)[C@H]1O	3600	2600	1250	4400	1200	4700	5600	–	–	–	–
OC[C@H]1O[C@@H](n2ccc3c(-c4ccc[nH]4)ncnc32)[C@H](O)[C@@H]1O	–	> 10000	10000	> 10000	630	1300	–	–	–	–	–
OC[C@H]1O[C@@H](n2cc(F)c3c(-c4ccco4)ncnc32)[C@H](O)[C@@H]1O	8000	39	1400	110	5	180	1200	4300	57	75	110
OC[C@H]1O[C@@H](n2cc(Cl)c3c(-c4ccccc4)ncnc32)[C@H](O)[C@@H]1O	420	1400	910	2500	140	> 10000	1200	–	–	–	–
OC[C@H]1O[C@@H](n2ccc3c(-c4cc[nH]c4)ncnc32)[C@H](O)[C@@H]1O	260	500	280	360	30	440	1200	–	–	–	–
OC[C@H]1O[C@@H](n2ccc3c(-c4ccsc4)ncnc32)[C@H](O)[C@@H]1O	–	220	4000	630	32	710	> 40000	–	–	–	–
OC[C@H]1O[C@@H](n2ccc3c(-c4cn[nH]c4)ncnc32)[C@H](O)[C@@H]1O	4100	5700	1000	6200	75	3100	–	–	–	–	–
OC[C@H]1O[C@@H](n2ccc3c(-c4ccn[nH]4)ncnc32)[C@H](O)[C@@H]1O	1100	7300	910	3300	410	3900	10100	–	–	–	–
OC[C@H]1O[C@@H](n2cc(F)c3c(-c4c[nH]cn4)ncnc32)[C@H](O)[C@@H]1O	12200	> 10000	1800	> 10000	890	2100	–	–	–	–	–
COc1ccc(-c2ncnc3c2ccn3[C@@H]2O[C@H](CO)[C@@H](O)[C@H]2O)cc1	> 10000	> 10000	10900	> 10000	1300	> 10000	> 10000	–	–	–	–
